Key:
[1] = biological target: T1, Sodium- and chloride-dependent glycine transporter 1 (Homo sapiens, UniProt P48067); assay: Inhibition of [3H]glycine uptake at human glycine transporter 1 expressed in human JAR cells after 3 hrs by scintillation counting; type: cell-based
T1 sequence (P48067 whole entry): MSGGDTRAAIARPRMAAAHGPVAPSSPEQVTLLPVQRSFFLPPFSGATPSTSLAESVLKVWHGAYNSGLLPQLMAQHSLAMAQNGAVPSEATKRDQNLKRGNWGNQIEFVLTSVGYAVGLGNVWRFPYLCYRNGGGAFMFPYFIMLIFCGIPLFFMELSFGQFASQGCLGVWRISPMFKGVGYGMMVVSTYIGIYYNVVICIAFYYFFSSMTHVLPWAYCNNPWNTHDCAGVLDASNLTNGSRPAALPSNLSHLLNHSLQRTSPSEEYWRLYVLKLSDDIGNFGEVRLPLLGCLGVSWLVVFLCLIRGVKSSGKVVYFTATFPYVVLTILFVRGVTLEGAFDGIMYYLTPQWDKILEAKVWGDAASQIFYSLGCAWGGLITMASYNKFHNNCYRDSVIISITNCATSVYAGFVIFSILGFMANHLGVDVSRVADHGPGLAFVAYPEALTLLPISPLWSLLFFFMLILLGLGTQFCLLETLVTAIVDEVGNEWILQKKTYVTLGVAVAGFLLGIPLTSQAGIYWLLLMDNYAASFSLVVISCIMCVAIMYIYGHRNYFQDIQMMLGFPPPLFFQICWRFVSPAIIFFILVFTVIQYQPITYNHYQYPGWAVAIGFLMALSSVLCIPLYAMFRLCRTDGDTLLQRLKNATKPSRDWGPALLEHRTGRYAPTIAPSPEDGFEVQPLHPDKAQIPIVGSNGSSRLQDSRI

[2] = Bioavailability in Sprague-Dawley rat at 0.1 mg/kg, iv and 1 mg/kg, po; type: ADME, organism-based; details: in vivo
Outline: (§1)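 Six male Sprague-Dawley rats were used. Three received 0.1 mg/kg i.v. and three received 1 mg/kg p.o.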

[3] = Metabolic stability in dog liver microsomes assessed as parent compound turnover at 1 uM after 15 mins; type: ADME, Canis lupus familiaris, Microsome; details: read-out: Stability
Outline: (§2)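 Test compounds at 1 μM incubated at 37 °C for 15 min with liver microsomes (rat, dog or human) at 0.5 mg/ml protein. Cosolvent was 0.99% MeCN + 0.01% DMSO. Read-out is % turnover of parent.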

[4] = Metabolic stability in human liver microsomes assessed as parent compound turnover at 1 uM after 15 mins; type: ADME, Microsome; details: read-out: Stability; outline: as §2
[5] = Volume of distribution in Sprague-Dawley rat at 0.1 mg/kg, iv and 1 mg/kg, po; type: ADME, organism-based; details: in vivo; outline: as §1
[6] = biological target: T2, Sodium- and chloride-dependent glycine transporter 2 (Homo sapiens, UniProt Q9Y345); assay: Inhibition of human glycine transporter 2
T2 sequence (Q9Y345 whole entry): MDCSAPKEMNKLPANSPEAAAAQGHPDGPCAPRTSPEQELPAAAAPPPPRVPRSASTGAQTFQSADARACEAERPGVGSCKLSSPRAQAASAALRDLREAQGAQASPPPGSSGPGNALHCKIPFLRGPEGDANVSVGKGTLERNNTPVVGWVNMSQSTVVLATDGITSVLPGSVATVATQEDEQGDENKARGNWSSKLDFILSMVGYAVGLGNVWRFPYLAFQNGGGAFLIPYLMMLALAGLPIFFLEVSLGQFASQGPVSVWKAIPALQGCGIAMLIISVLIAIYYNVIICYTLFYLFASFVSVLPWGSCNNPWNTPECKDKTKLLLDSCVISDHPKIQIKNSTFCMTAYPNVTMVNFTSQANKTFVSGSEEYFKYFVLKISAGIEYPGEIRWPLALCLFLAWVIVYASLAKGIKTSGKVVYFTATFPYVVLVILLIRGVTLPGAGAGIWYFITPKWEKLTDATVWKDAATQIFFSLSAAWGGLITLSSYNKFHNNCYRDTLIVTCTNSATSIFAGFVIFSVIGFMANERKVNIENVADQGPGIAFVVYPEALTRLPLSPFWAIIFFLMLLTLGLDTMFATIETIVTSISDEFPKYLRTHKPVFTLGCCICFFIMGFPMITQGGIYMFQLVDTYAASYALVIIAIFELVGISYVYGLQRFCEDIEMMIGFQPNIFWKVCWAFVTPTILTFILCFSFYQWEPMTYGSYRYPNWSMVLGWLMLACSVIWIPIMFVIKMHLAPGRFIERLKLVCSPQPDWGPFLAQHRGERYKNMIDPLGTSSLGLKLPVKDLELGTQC

[7] = Metabolic stability in rat liver microsomes assessed as parent compound turnover at 1 uM after 15 mins; type: ADME, Microsome; details: read-out: Stability; outline: as §2
[8] = Half life in Sprague-Dawley rat at 0.1 mg/kg, iv and 1 mg/kg, po; type: ADME, organism-based; details: in vivo; outline: as §1
[9] = Clearance in Sprague-Dawley rat at 0.1 mg/kg, iv and 1 mg/kg, po; type: ADME, organism-based; details: in vivo; outline: as §1
[10] = system: Mus musculus; assay: Ex vivo occupancy of glycine transporter 1 in po dosed mouse; type: functional
[11] = biological target: T3, Sodium- and chloride-dependent glycine transporter 1 (Homo sapiens) (UniProt P48067); assay: Inhibition of [3H]glycine uptake at human glycine transporter 1 expressed in human JAR cells at 3 uM after 3 hrs by scintillation counting; type: cell-based
T3 sequence (whole entry): T1 sequence (P48067 whole entry)

[12] = Volume of distribution at steady state in Sprague-Dawley rat at 0.1 mg/kg, iv and 1 mg/kg, po; type: ADME, organism-based; details: in vivo, read-out: Vdss; outline: as §1
[13] = Plasma clearance in Sprague-Dawley rat at 0.1 mg/kg, iv and 1 mg/kg, po; type: ADME, organism-based; outline: as §1
[14] = system: Rattus norvegicus; assay: In vivo occupancy of glycine transporter 1 in rat; type: functional

Row | Structure (SMILES) | IC50 [1] | metabolised at 0.25 h, 1 µM [3] | metabolised at 0.25 h, 1 µM [4] | metabolised at 0.25 h, 1 µM [7] | also measured
1 | Cn1ncc(S(=O)(=O)N2CC(CNC(=O)c3ccc(Cl)cc3Cl)(CC3CC3)C2)n1 | 132 nM | – | – | – | –
2 | Cn1nncc1S(=O)(=O)N1CC(CNC(=O)c2ccc(Cl)cc2Cl)(CC2CC2)C1 | 185 nM | – | – | – | –
3 | Cn1cc(S(=O)(=O)N2CCC(CNC(=O)c3ccc(Cl)cc3Cl)(CC3CC3)CC2)nn1 | 0.32 nM | 34% | 43% | 88% | bioavailability [2]: 27%; Vd [5]: 2.2 L/kg; IC50 [6]: > 10000 nM; half-life [8]: 1.1 h; clearance [9]: 39 mL/min/kg; Occ50 [10]: <1 mg/kg
4 | Cn1cc(S(=O)(=O)N2CC(CNC(=O)c3ccc(Cl)cc3Cl)(c3ncccc3F)C2)cn1 | 2.95 nM | < 5% | 25% | 56% | –
5 | Cn1cc(S(=O)(=O)N2CC(CNC(=O)c3ccc(Cl)cc3Cl)(CC3CC3)C2)nn1 | 0.1 nM | 24% | 32% | 88% | –
6 | Cn1cc(S(=O)(=O)N2CC(CNC(=O)c3ccc(Cl)cc3Cl)(c3ncccc3F)C2)nn1 | 0.31 nM | 5% | 22% | 15% | –
7 | Cn1cnc(S(=O)(=O)N2CCC(CNC(=O)c3ccc(Cl)cc3Cl)(CC3CC3)CC2)n1 | – | – | – | – | inhibition [11]: 13%
8 | O=C(NCC1(c2ncccc2F)CCN(S(=O)(=O)c2ccc(Cl)s2)CC1)c1ccc(Cl)cc1Cl | – | – | – | – | inhibition [11]: 20%
9 | O=C(NCC1(c2ncccc2F)CCN(S(=O)(=O)CC2CC2)CC1)c1ccc(Cl)cc1Cl | 2 nM | 20% | 21% | 78% | –
10 | O=C(NCC1(c2ncccc2F)CCN(S(=O)(=O)Cc2ccccc2)CC1)c1ccc(Cl)cc1Cl | – | – | – | – | inhibition [11]: 33%
11 | CCn1cc(S(=O)(=O)N2CC(CNC(=O)c3ccc(Cl)cc3Cl)(CC3CC3)C2)nn1 | 2.58 nM | 44% | 45% | 65% | –
12 | Cn1cc(S(=O)(=O)N2CCC(CNC(=O)c3ccc(Cl)cc3Cl)(c3ncccc3F)CC2)nn1 | 0.65 nM | 17% | 20% | 6% | bioavailability [2]: 3%; IC50 [6]: > 10000 nM; half-life [8]: 0.3 h; Occ50 [10]: 7.5 mg/kg
13 | Cn1ncnc1S(=O)(=O)N1CCC(CNC(=O)c2ccc(Cl)cc2Cl)(CC2CC2)CC1 | 314 nM | – | – | – | –
14 | Cn1cc(S(=O)(=O)[C@H]2CC[C@@](CNC(=O)c3ccc(Cl)cc3Cl)(CC3CC3)CC2)nn1 | 1.89 nM | – | 28% | 23% | bioavailability [2]: 59%; Vd [12]: 2.3 L/kg; clearance [13]: 16 mL/min/kg; half-life [8]: 1.8 h; Occ50 [14]: 2.2 mg/kg
15 | O=C(NCC1(CC2CC2)CN(S(=O)(=O)c2c[nH]nn2)C1)c1ccc(Cl)cc1Cl | 871 nM | – | – | – | –
16 | CCCS(=O)(=O)N1CCC(CNC(=O)c2ccc(Cl)cc2Cl)(c2ncccc2F)CC1 | 4.33 nM | 25% | 23% | 73% | –
17 | O=C(NCC1(CC2CC2)CCN(S(=O)(=O)c2cn(CC(F)(F)F)nn2)CC1)c1ccc(Cl)cc1Cl | 502 nM | – | – | – | –
18 | Cn1cnc(S(=O)(=O)N2CCC(CNC(=O)c3ccc(Cl)cc3Cl)(c3ncccc3F)CC2)c1 | 1.74 nM | 21% | – | 30% | IC50 [6]: > 10000 nM
19 | O=C(NCC1(c2ncccc2F)CCN(S(=O)(=O)c2cccs2)CC1)c1ccc(Cl)cc1Cl | 125 nM | 72% | – | 98% | –
20 | O=C(NCC1(c2ncccc2F)CCN(S(=O)(=O)c2cccnc2)CC1)c1ccc(Cl)cc1Cl | 11.6 nM | 96% | 99% | 99% | –
21 | Cn1cc(S(=O)(=O)N2CC(CNC(=O)c3ccc(Cl)cc3Cl)(CC3CC3)C2)cn1 | 3.62 nM | 70% | 21% | 17% | bioavailability [2]: 48%; IC50 [6]: > 10000 nM; clearance [13]: 46 mL/min/kg; half-life [8]: 2.4 h; Occ50 [10]: 3.8 mg/kg
22 | O=C(NCC1(c2ncccc2F)CCN(S(=O)(=O)c2ccccc2)CC1)c1ccc(Cl)cc1Cl | – | – | – | – | inhibition [11]: 38%
23 | Cn1cc(S(=O)(=O)[C@H]2CC[C@](CNC(=O)c3ccc(Cl)cc3Cl)(CC3CC3)CC2)nn1 | 5.44 nM | – | 28% | 10% | bioavailability [2]: 105%; Vd [12]: 2.6 L/kg; clearance [13]: 34 mL/min/kg; half-life [8]: 1.1 h; Occ50 [14]: 3.4 mg/kg
24 | CCn1cc(S(=O)(=O)N2CCC(CNC(=O)c3ccc(Cl)cc3Cl)(CC3CC3)CC2)nn1 | 28.2 nM | – | – | – | –
25 | Cn1cnnc1S(=O)(=O)N1CCC(CNC(=O)c2ccc(Cl)cc2Cl)(CC2CC2)CC1 | 124 nM | – | – | – | –
26 | Cn1cc(S(=O)(=O)N2CCC(CNC(=O)c3ccc(Cl)cc3Cl)(c3ncccc3F)CC2)cn1 | 5.43 nM | 24% | 42% | 55% | IC50 [6]: > 10000 nM
27 | Cc1nc(S(=O)(=O)N2CCC(CNC(=O)c3ccc(Cl)cc3Cl)(c3ncccc3F)CC2)cn1C | – | – | – | – | inhibition [11]: 31%
28 | Cn1cc(S(=O)(=O)N2CCC(CNC(=O)c3ccc(Cl)cc3Cl)(CC3CC3)CC2)cn1 | 10.3 nM | 38% | 10% | 5% | IC50 [6]: > 10000 nM
